ADAM17 inh – inhibits human ADAM17; P78536; recombinant ADAM17, EDANS/DABCYL FRET peptide cleavage; inhibition, % at 6.95 µM; 370,000 tested, 0.83% active; AID 720648;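 active means inhibition above the mean of compounds lying between control limits plus 3 SD, set per campaign, cut at about 8.5% in these data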;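 further: 0% = DMSO-only wells as the low control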
Target sequence (P78536 215-824 limits assumed): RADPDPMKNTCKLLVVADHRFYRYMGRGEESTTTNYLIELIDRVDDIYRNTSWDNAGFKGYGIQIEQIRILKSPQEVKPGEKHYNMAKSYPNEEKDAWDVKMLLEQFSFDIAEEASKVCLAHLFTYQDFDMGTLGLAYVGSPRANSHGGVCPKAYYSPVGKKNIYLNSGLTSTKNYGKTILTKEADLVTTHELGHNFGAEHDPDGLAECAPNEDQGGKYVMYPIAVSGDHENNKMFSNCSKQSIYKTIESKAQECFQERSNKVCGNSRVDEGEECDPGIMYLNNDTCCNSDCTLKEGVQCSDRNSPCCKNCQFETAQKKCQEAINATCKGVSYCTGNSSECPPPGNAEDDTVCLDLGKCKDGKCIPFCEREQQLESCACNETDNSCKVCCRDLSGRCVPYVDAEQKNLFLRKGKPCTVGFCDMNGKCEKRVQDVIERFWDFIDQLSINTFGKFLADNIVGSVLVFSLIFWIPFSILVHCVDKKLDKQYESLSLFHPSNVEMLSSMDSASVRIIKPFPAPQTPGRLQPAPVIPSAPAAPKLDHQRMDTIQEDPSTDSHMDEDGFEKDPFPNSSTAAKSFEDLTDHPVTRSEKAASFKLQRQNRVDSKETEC
PLCg1 inh – inhibitors of human phospholipase C gamma1; P19174; purified PLC-gamma1, fluorogenic substrate, fluorescence; inhibition, % at 12.2 µM; 370,000 tested, 0.84% active; in the data active means inhibition above about 9.5%
PLCb3 inh – blocks human PLC-beta3 enzyme activity. 370,000 tested, 0.18% active. inhibition, % at 12.2 µM. Purified PLC-beta3, fluorogenic substrate, fluorescence;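 further: 0% = median of compound wells on plate and 100% = full blocker control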
Tn7 DDE FP – disrupts Tn7 cyclic peptide binding to fibrin D-Dimer-E complex | P02675 | FP displacement of FITC-Tn7 peptide from fibrin DD(E); 0% = median of compound wells per plate | inhibition, % at 8.3 µM | 370,000 tested, 0.13% active;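 active means inhibition above the mean of compounds falling within the control limits plus 3 SD of them, cut at about 14% in these data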;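 further: 0% = plate median of compound wells and 100% = 10 µM Aha-Tn7 peptide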
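system = human fibrin DD(E) protein | quantity = DD(E) 2 µM final | medium = Tris/NaCl/CaCl2 buffer, pH 7.8 | also added = labelled Tn7 tracer, 0.1 µM | compound dosing = single point at 8.3 µM | timing = compound with protein 10 min, then 3 h after probe, room temperature | signal = FP measurement | benchmarks = Aha-Tn7 high control | repeats = one replicate per compound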
Tn6 DDE FP – disrupts Tn6 cyclic peptide binding to fibrin D-Dimer-E complex | P02675 | Fibrin DD(E) TRITC-Tn6 fluorescence polarization displacement | inhibition, % at 8.3 µM | 370,000 tested, 0.21% active;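 active means inhibition above a per-campaign cutoff: mean of compounds within control limits plus 3 SD, cut at about 15% in these data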;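 further: 0% = median of all compound wells on the plate and 100% = blocking peptide control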
ADAM10 inh – inhibits human ADAM10 | recombinant ADAM10, EDANS/DABCYL FRET peptide cleavage, 3 h | AID 720582 | inhibition, % at 7 µM | 370,000 tested, 0.62% active;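 active means inhibition above a per-campaign cutoff equal to the mean of compounds falling between control-based bounds plus 3 SD, cut at about 20% in these data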;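 further: 0% = DMSO wells while the 100% control is not disclosed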
PLCgamma1 ctr – PLC-gamma1 inhibition, counter-screen for PLC-beta3 hits | AID 743258 | purified PLC-gamma1, fluorogenic substrate, fluorescence | shares compounds with PLCg1 inh | 3,300 tested, 3.1% active | inhibition, % at 12.3 µM; in the data active means inhibition above about 9.5%
PLCbeta3 conf – confirmation of human PLC-beta3 inhibitors; shares compounds with PLCg1 inh; purified PLC-beta3, fluorogenic substrate fluorescence; inhibition, % at 12.3 µM; 3,300 tested, 1% active; AID 743261
* marks the source's active call; other numbers are inactive results; i = inactive; / = no result given. Compounds with a hit are over-represented: about 2.3% of the library has one in this group of screens. Unless noted, no stated cut-off is given here; in the data, active means inhibition above about 11%; inactive means the rest.

SMILES | ADAM17 inh | PLCg1 inh | PLCb3 inh | Tn7 DDE FP | Tn6 DDE FP | ADAM10 inh | PLCgamma1 ctr | PLCbeta3 conf
COC(=O)[C@@H]1CC[C@@](C)(c2ccc(OC)cc2)C1(C)C | 5.5 | 14.1* | 8.4 | 3.2 | -3.9 | -0.5 | -5.9 | -2.3
Clc1ccccc1OCCCn1ccnc1 | -5.1 | -0.1 | -3.4 | 1.7 | -1.1 | -0.4 | / | /
CC(=O)Nc1ccc(N2CC(C)(C)C2=O)cc1 | 7.4 | 13.0* | 5.4 | -3.1 | 4.3 | 3.2 | -3.1 | 0.8
CC(COc1cccc(Cl)c1)CN1CCC(C(O)(c2ccccc2)c2ccccc2)CC1 (centres undefined) | 7.3 | 5.1 | 3.1 | 1.8 | -5.6 | 12.2 | / | /
O=C(Nc1nc2ncccn2c1-c1ccc(F)cc1)C1CC1 | -173.3 | i | i | -0.5 | -8.1 | i | / | /
CC1=C(C(=O)OC(C)C)C(c2cccc([N+](=O)[O-])c2)n2c(cc(=O)[nH]c2=S)N1 (centres undefined) | 6.7 | 9.7* | 2.7 | -4.7 | 4.5 | 13.7 | -2.4 | -0.2
O=C(Cc1cccs1)N1CCC(c2nc3c(nnn3Cc3ccccc3)c(=O)[nH]2)CC1 | -4.4 | 10.0* | 12.5* | 0.2 | -5.1 | -5.6 | 6.9 | 12.1*
O=C(O)CCCN1C(=O)/C(=C\c2ccco2)SC1=S | -0.9 | 14.6* | -8.1 | -4.1 | -0.5 | -6.4 | 23.1* | -5.1
O=C(CCNS(=O)(=O)c1ccccc1)NCCCSc1ccccc1 | -2.8 | 7.0 | -8.6 | 4.8 | -1.6 | -8.5 | / | /
CC(=O)c1c(C)[nH]c(C(=O)Nc2cccc(C#N)c2)c1C | 4.6 | 9.8* | -3.3 | -8.0 | -0.5 | -3.9 | -16.3 | -14.9
Cc1[nH][nH]c(=O)c1C=NCc1cccnc1 | 5.7 | 11.0* | 7.2 | -0.9 | -5.1 | 4.4 | 0.7 | 3.4
CC1(C(=O)Nc2cccc(C(F)(F)F)c2)Cc2c(-c3ccc4c(c3)OCO4)ccnc2O1 (centres undefined) | 4.3 | -6.7 | -11.6 | 13.6 | 1.6 | 6.2 | / | /
O=c1c2cc([N+](=O)[O-])cc([N+](=O)[O-])c2[nH]n1-c1ccccc1 | -1.5 | 5.2 | -5.6 | -1.0 | -9.2 | -8.9 | / | /
CN(C)S(=O)(=O)c1ccc(C(=O)N2CCCC2c2nc3ccccc3s2)cc1 (centres undefined) | 6.1 | 7.6 | 10.8* | -0.9 | -2.2 | 4.4 | 6.3 | 4.1
CC1CN(c2ccc(Cl)cc2)c2nc3c(c(=O)[nH]c(=O)n3C)n2C1 (centres undefined) | -3.0 | 10.2* | -5.3 | -0.5 | -3.9 | -5.7 | -2.2 | 0.1
CC(C)C[C@H]1CNC(=O)C(=O)N1C[C@H](Cc1ccc(O)cc1)NC(=O)Cc1ccccc1 | -6.6 | -0.7 | 1.3 | 0.2 | 5.5 | -12.4 | / | /
O=C(O[C@H]1CC[C@@]23CCCN2C(=O)CCC[C@H]3C1)N1CCOCC1 | 1.0 | 4.3 | -5.8 | -0.3 | 3.5 | -5.0 | / | /
Cc1nn(-c2ccccc2)c(OC(=O)c2cccs2)c1S(=O)(=O)c1ccc([N+](=O)[O-])cc1 | 7.3 | 14.5* | 19.5* | 0.3 | -7.6 | 0.4 | 4.1 | 4.6
CC(C)NC(=O)Nc1ccc2c(c1)C(=O)N([C@H](C)CO)C[C@H](C)[C@@H](CN(C)S(=O)(=O)c1ccccc1)O2 | 1.2 | 0.7 | 2.9 | -1.3 | -0.2 | 10.9 | / | /
CCOC(=O)[C@]12CCCC3=C1N(CCC3)C(=O)[C@@H](CC(=O)N1CCCC1)C2 | 0.2 | 0.4 | -1.8 | -2.1 | -0.3 | -1.1 | / | /
O=C1CC(SCCO)C(=O)N1c1ccc(Oc2ccccc2)cc1 (centres undefined) | 7.7 | 14.6* | 3.5 | -5.1 | 6.3 | 0.9 | -43.2 | 3.4
C=CCCC(=O)N[C@H]1CC[C@@]23CCCN2C(=O)CCC[C@H]3[C@H]1C | -3.6 | 0.5 | 2.7 | -3.9 | -3.1 | -4.8 | / | /
Cc1cc(NC(=O)CSc2nc(C(C)C)nc3sc(C)c(C)c23)no1 | -0.3 | 0.3 | 1.2 | 5.5 | -6.5 | 5.2 | / | /
COC(=O)[C@H]1C[C@@]2(C)c3ccccc3N(S(=O)(=O)c3ccccc3)[C@H]2N1 | -3.1 | -0.6 | 2.8 | 2.5 | -3.2 | 1.8 | / | /
Cc1ccc(N2CC(C(=O)OCC(=O)NNC(=O)c3ccccc3)CC2=O)cc1 (centres undefined) | -2.5 | 10.7* | -4.0 | 5.2 | 0.7 | -1.8 | 3.0 | 2.8
SMILES | ADAM17 inh | PLCg1 inh | PLCb3 inh | Tn7 DDE FP | Tn6 DDE FP | ADAM10 inh | PLCgamma1 ctr | PLCbeta3 conf
O=C(Nc1ccccc1)C1=C[C@H](c2ccccc2)C[C@H](OCc2ccc(CO)cc2)O1 | 0.1 | -0.8 | -0.8 | 0.5 | -7.6 | 5.7 | / | /
Clc1ccccc1OCCN1CCC(Cc2ccccc2)CC1 | -1.7 | 20.3* | 18.3* | 3.0 | 3.0 | 2.8 | -0.3 | -5.0
O=C(O)CC1=C(c2ccc(F)cc2)CCC1=O | 5.0 | 6.3 | 13.6* | -7.0 | 4.5 | 17.0 | -6.8 | -3.2
O=C(Cc1ccc([N+](=O)[O-])cc1)Oc1ccccc1 | -4.0 | 9.7* | 1.5 | 1.9 | -6.9 | -3.8 | -7.0 | -3.8
O=C(OC12CCCN(C1)/C(=C/c1ccncc1)C2)c1ccco1 (centres undefined) | 3.3 | -1.2 | -7.1 | -3.7 | 11.6 | 3.3 | / | /
COC(=O)C1CN(Cc2cn(Cc3ccc(F)cc3)nn2)CCS(=O)(=O)N1Cc1ccc(F)cc1 (centres undefined) | 4.9 | 8.9 | 6.0 | -5.3 | 2.5 | 10.6 | / | /
C=CCN1[C@H](CO)[C@H](c2ccc(Br)cc2)[C@@H]1C#N | 2.3 | 4.3 | -0.1 | -3.0 | -3.1 | 4.3 | / | /
COC(=O)[C@]1(C#N)CC(=O)N(Cc2ccc(Cl)cc2)[C@@H]1c1ccccc1 | -0.3 | -0.8 | -0.8 | 1.8 | -0.9 | -0.2 | / | /
COc1cc2[nH]c(=O)n(CCCCCC(=O)NC3CCCC3)c(=O)c2cc1OC | -10.4 | 10.3* | -4.7 | -2.6 | -0.3 | -11.9 | -0.4 | -5.6
Fc1cccc(-c2c(-c3ccccc3)ncc3cc(F)ccc23)c1 | -0.1 | -2.8 | -2.6 | -9.4 | 4.1 | -5.9 | / | /
C#CCNC(=O)C[C@H]1C[C@@]2(C(=O)OC)C(=C[C@H](C3CCCC3)O[C@@H]2C)N(Cc2ccc(Cl)cc2Cl)C1=O | -2.1 | 2.9 | 1.6 | -5.8 | -1.0 | 5.3 | / | /
CC1(C)CC(=O)C2=C(C1)N1C(=C(C#N)C2c2ccc(Cl)cc2)N=C(N)c2ccccc21 (centres undefined) | -1.7 | -32.2 | -43.4 | -1.0 | 5.9 | -13.1 | / | /
COc1ccc(C(=O)ON=C2CCN(c3ccc([N+](=O)[O-])cc3)CC2)cc1 | 1.2 | 2.7 | 2.5 | 1.8 | -2.5 | 9.2 | / | /

Screening results deposited in PubChem by The Scripps Research Institute Molecular Screening Center.
